Tested on: HEK-293T
Assay: Multiplex assay against HEK293T
Type: toxicity, cell-based
Conditions: human
How it was run: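 Hoechst33342, BioTracker Green Microtubule Cytoskeleton Dye, MitoTracker Red and Annexin V Alexa Fluor 680 were added to live cells at seeding, and imaging on a CQ1 microscope at 37°C and 5% CO2 followed compound addition. Gating by CellPathfinder machine learning separated cells into Hoechst high-intensity objects or normal cells, then normal cells into healthy, pyknosed or fragmented nuclei, then pyknosed cells into mitotic or apoptotic. Per cents of healthy-nucleus cells are reported for the tubulin, mitochondrial-mass and membrane-permeability phenotypes.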

[1] = 12 h, 1 µM, compound concentration 1 uM, replicate 1
[2] = 12 h, 1 µM, compound concentration 1 uM, replicate 2
[3] = 12 h, 10 µM, compound concentration 10 uM, replicate 1
[4] = 12 h, 10 µM, compound concentration 10 uM, replicate 2
[5] = 24 h, 1 µM, compound concentration 1 uM, replicate 1
[6] = 24 h, 1 µM, compound concentration 1 uM, replicate 2
[7] = 24 h, 10 µM, compound concentration 10 uM, replicate 1
[8] = 24 h, 10 µM, compound concentration 10 uM, replicate 2
[9] = 48 h, 1 µM, compound concentration 1 uM, replicate 1
[10] = 48 h, 1 µM, compound concentration 1 uM, replicate 2
[11] = 48 h, 10 µM, compound concentration 10 uM, replicate 1
[12] = 48 h, 10 µM, compound concentration 10 uM, replicate 2

## CC(C)(O)C(=O)N1CCN(c2ccc(C(F)(F)F)c(C3=C(c4c[nH]c5ccccc45)C(=O)NC3=O)c2)CC1
[1]
  Population Apoptotic (%): 33%
  Population Fragmented Nuclei (%): 4%
  Population Healthy Nuclei (%): 78%
  Population Hoechst High Intensity Objects (%): 8%
  Population Membrane Permeable-Phenotype (%): 0%
  Population Mitochondria Different-Phenotype (%): 43%
  Population Mitotic Cells (%): 66%
  Population Normal (%): 91%
  Population Pyknosed Nuclei (%): 16%
  Population Tubulin-Different-Phenotype (%): 28%
  Total Cell Count: 381
[2]
  Population Apoptotic (%): 46%
  Population Fragmented Nuclei (%): 5%
  Population Healthy Nuclei (%): 76%
  Population Hoechst High Intensity Objects (%): 7%
  Population Mitochondria Different-Phenotype (%): 58%
  Population Mitotic Cells (%): 53%
  Population Normal (%): 92%
  Population Pyknosed Nuclei (%): 17%
  Population Tubulin-Different-Phenotype (%): 30%
  Total Cell Count: 293
[3]
  Population Apoptotic (%): 51%
  Population Fragmented Nuclei (%): 4%
  Population Healthy Nuclei (%): 74%
  Population Hoechst High Intensity Objects (%): 10%
  Population Membrane Permeable-Phenotype (%): 0%
  Population Mitochondria Different-Phenotype (%): 61%
  Population Mitotic Cells (%): 48%
  Population Normal (%): 89%
  Population Pyknosed Nuclei (%): 20%
  Population Tubulin-Different-Phenotype (%): 62%
  Total Cell Count: 338
[4]
  Population Apoptotic (%): 72%
  Population Fragmented Nuclei (%): 3%
  Population Healthy Nuclei (%): 75%
  Population Hoechst High Intensity Objects (%): 7%
  Population Mitochondria Different-Phenotype (%): 90%
  Population Mitotic Cells (%): 27%
  Population Normal (%): 92%
  Population Pyknosed Nuclei (%): 21%
  Population Tubulin-Different-Phenotype (%): 63%
  Total Cell Count: 203
[5]
  Population Apoptotic (%): 33%
  Population Fragmented Nuclei (%): 8%
  Population Healthy Nuclei (%): 74%
  Population Hoechst High Intensity Objects (%): 5%
  Population Membrane Permeable-Phenotype (%): 0%
  Population Mitochondria Different-Phenotype (%): 32%
  Population Mitotic Cells (%): 66%
  Population Normal (%): 94%
  Population Pyknosed Nuclei (%): 17%
  Population Tubulin-Different-Phenotype (%): 19%
  Total Cell Count: 469
[6]
  Population Apoptotic (%): 29%
  Population Fragmented Nuclei (%): 5%
  Population Healthy Nuclei (%): 79%
  Population Mitochondria Different-Phenotype (%): 48%
  Population Mitotic Cells (%): 70%
  Population Pyknosed Nuclei (%): 14%
  Total Cell Count: 335
[7]
  Population Apoptotic (%): 45%
  Population Fragmented Nuclei (%): 6%
  Population Healthy Nuclei (%): 71%
  Population Hoechst High Intensity Objects (%): 4%
  Population Membrane Permeable-Phenotype (%): 1%
  Population Mitochondria Different-Phenotype (%): 48%
  Population Mitotic Cells (%): 54%
  Population Normal (%): 95%
  Population Pyknosed Nuclei (%): 22%
  Population Tubulin-Different-Phenotype (%): 43%
  Total Cell Count: 387
[8]
  Population Apoptotic (%): 66%
  Population Fragmented Nuclei (%): 2%
  Population Hoechst High Intensity Objects (%): 7%
  Population Membrane Permeable-Phenotype (%): 0%
  Population Mitochondria Different-Phenotype (%): 84%
  Population Mitotic Cells (%): 34%
  Population Normal (%): 92%
  Population Pyknosed Nuclei (%): 25%
  Population Tubulin-Different-Phenotype (%): 60%
  Total Cell Count: 212
[9]
  Population Apoptotic (%): 25%
  Population Fragmented Nuclei (%): 9%
  Population Healthy Nuclei (%): 79%
  Population Hoechst High Intensity Objects (%): 2%
  Population Membrane Permeable-Phenotype (%): 0%
  Population Mitochondria Different-Phenotype (%): 21%
  Population Mitotic Cells (%): 74%
  Population Normal (%): 97%
  Population Pyknosed Nuclei (%): 10%
  Population Tubulin-Different-Phenotype (%): 14%
  Total Cell Count: 780
[10]
  Population Apoptotic (%): 27%
  Population Fragmented Nuclei (%): 10%
  Population Hoechst High Intensity Objects (%): 5%
  Population Mitochondria Different-Phenotype (%): 29%
  Population Mitotic Cells (%): 72%
  Population Normal (%): 94%
  Population Tubulin-Different-Phenotype (%): 15%
  Total Cell Count: 571
[11]
  Population Apoptotic (%): 54%
  Population Fragmented Nuclei (%): 8%
  Population Healthy Nuclei (%): 71%
  Population Hoechst High Intensity Objects (%): 8%
  Population Membrane Permeable-Phenotype (%): 0%
  Population Mitochondria Different-Phenotype (%): 53%
  Population Mitotic Cells (%): 45%
  Population Normal (%): 91%
  Population Pyknosed Nuclei (%): 19%
  Population Tubulin-Different-Phenotype (%): 25%
  Total Cell Count: 467
[12]
  Population Apoptotic (%): 78%
  Population Fragmented Nuclei (%): 9%
  Population Mitochondria Different-Phenotype (%): 71%
  Population Mitotic Cells (%): 21%
  Population Tubulin-Different-Phenotype (%): 40%
  Total Cell Count: 227

## COc1cc2nc(N3CCN(C(=O)COc4c(OC)cccc4C(C)C)CC3)nc(N)c2cc1OC.Cl.Cl
[1]
  Population Apoptotic (%): 35%
  Population Fragmented Nuclei (%): 12%
  Population Healthy Nuclei (%): 77%
  Population Hoechst High Intensity Objects (%): 5%
  Population Membrane Permeable-Phenotype (%): 0%
  Population Mitochondria Different-Phenotype (%): 48%
  Population Mitotic Cells (%): 64%
  Population Normal (%): 94%
  Population Pyknosed Nuclei (%): 9%
  Population Tubulin-Different-Phenotype (%): 23%
  Total Cell Count: 402
[2]
  Population Apoptotic (%): 46%
  Population Fragmented Nuclei (%): 8%
  Population Healthy Nuclei (%): 81%
  Population Hoechst High Intensity Objects (%): 4%
  Population Mitochondria Different-Phenotype (%): 58%
  Population Mitotic Cells (%): 53%
  Population Normal (%): 95%
  Population Tubulin-Different-Phenotype (%): 18%
  Total Cell Count: 365
[3]
  Population Apoptotic (%): 52%
  Population Fragmented Nuclei (%): 13%
  Population Healthy Nuclei (%): 69%
  Population Hoechst High Intensity Objects (%): 25%
  Population Membrane Permeable-Phenotype (%): 1%
  Population Mitochondria Different-Phenotype (%): 74%
  Population Mitotic Cells (%): 48%
  Population Normal (%): 74%
  Population Pyknosed Nuclei (%): 17%
  Population Tubulin-Different-Phenotype (%): 81%
  Total Cell Count: 386
[4]
  Population Apoptotic (%): 57%
  Population Fragmented Nuclei (%): 14%
  Population Healthy Nuclei (%): 67%
  Population Hoechst High Intensity Objects (%): 18%
  Population Membrane Permeable-Phenotype (%): 3%
  Population Mitochondria Different-Phenotype (%): 66%
  Population Mitotic Cells (%): 42%
  Population Normal (%): 81%
  Population Pyknosed Nuclei (%): 18%
  Population Tubulin-Different-Phenotype (%): 66%
  Total Cell Count: 286
[5]
  Population Apoptotic (%): 35%
  Population Fragmented Nuclei (%): 11%
  Population Healthy Nuclei (%): 77%
  Population Hoechst High Intensity Objects (%): 5%
  Population Membrane Permeable-Phenotype (%): 0%
  Population Mitochondria Different-Phenotype (%): 27%
  Population Mitotic Cells (%): 64%
  Population Normal (%): 95%
  Population Pyknosed Nuclei (%): 10%
  Population Tubulin-Different-Phenotype (%): 19%
  Total Cell Count: 540
[6]
  Population Apoptotic (%): 42%
  Population Fragmented Nuclei (%): 8%
  Population Healthy Nuclei (%): 84%
  Population Hoechst High Intensity Objects (%): 2%
  Population Mitochondria Different-Phenotype (%): 44%
  Population Mitotic Cells (%): 57%
  Population Normal (%): 97%
  Population Pyknosed Nuclei (%): 7%
  Population Tubulin-Different-Phenotype (%): 16%
  Total Cell Count: 472
[7]
  Population Apoptotic (%): 42%
  Population Fragmented Nuclei (%): 14%
  Population Healthy Nuclei (%): 64%
  Population Hoechst High Intensity Objects (%): 29%
  Population Membrane Permeable-Phenotype (%): 2%
  Population Mitochondria Different-Phenotype (%): 68%
  Population Mitotic Cells (%): 57%
  Population Normal (%): 70%
  Population Pyknosed Nuclei (%): 21%
  Population Tubulin-Different-Phenotype (%): 69%
  Total Cell Count: 498
[8]
  Population Apoptotic (%): 51%
  Population Fragmented Nuclei (%): 13%
  Population Healthy Nuclei (%): 59%
  Population Hoechst High Intensity Objects (%): 39%
  Population Mitochondria Different-Phenotype (%): 72%
  Population Mitotic Cells (%): 48%
  Population Normal (%): 60%
  Population Pyknosed Nuclei (%): 27%
  Population Tubulin-Different-Phenotype (%): 63%
  Total Cell Count: 286
[9]
  Population Apoptotic (%): 28%
  Population Fragmented Nuclei (%): 16%
  Population Healthy Nuclei (%): 76%
  Population Hoechst High Intensity Objects (%): 2%
  Population Membrane Permeable-Phenotype (%): 1%
  Population Mitochondria Different-Phenotype (%): 18%
  Population Mitotic Cells (%): 71%
  Population Normal (%): 97%
  Population Pyknosed Nuclei (%): 6%
  Population Tubulin-Different-Phenotype (%): 11%
  Total Cell Count: 930
[10]
  Population Apoptotic (%): 11%
  Population Fragmented Nuclei (%): 15%
  Population Healthy Nuclei (%): 78%
  Population Hoechst High Intensity Objects (%): 3%
  Population Membrane Permeable-Phenotype (%): 0%
  Population Mitotic Cells (%): 88%
  Population Normal (%): 96%
  Population Tubulin-Different-Phenotype (%): 12%
  Total Cell Count: 737
[11]
  Population Apoptotic (%): 31%
  Population Fragmented Nuclei (%): 18%
  Population Healthy Nuclei (%): 56%
  Population Hoechst High Intensity Objects (%): 41%
  Population Membrane Permeable-Phenotype (%): 3%
  Population Mitochondria Different-Phenotype (%): 48%
  Population Mitotic Cells (%): 68%
  Population Normal (%): 58%
  Population Pyknosed Nuclei (%): 25%
  Population Tubulin-Different-Phenotype (%): 56%
  Total Cell Count: 660
[12]
  Population Apoptotic (%): 30%
  Population Fragmented Nuclei (%): 17%
  Population Healthy Nuclei (%): 59%
  Population Hoechst High Intensity Objects (%): 46%
  Population Membrane Permeable-Phenotype (%): 1%
  Population Mitochondria Different-Phenotype (%): 49%
  Population Mitotic Cells (%): 69%
  Population Normal (%): 53%
  Population Pyknosed Nuclei (%): 23%
  Population Tubulin-Different-Phenotype (%): 38%
  Total Cell Count: 430

Source: ChEMBL document CHEMBL5058577, “EUbOPEN Chemogenomics Library 2 (Multiplex)” (2022)
